From ChEMBL document CHEMBL2321826, “Synthesis and antibacterial evaluation of rhodanine-based 5-aryloxy pyrazoles against selected methicillin resistant and quinolone-resistant Staphylococcus aureus (MRSA and QRSA)” (Eur J Med Chem, 2013)
≈ marks a conversion by molar mass, not a printed value.

What was measured:
Staphylococcus aureus [1] = assay: Antibacterial activity against methicillin-resistant Staphylococcus aureus CCARM 3167 assessed as bacterial growth inhibition measured during 24 hrs incubation at 37 degC by two-fold serial dilution technique; format: functional; conditions: CCARM 3167, 24 h
Summary of the method: (§1)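 Clinical isolates grown to mid-log phase in Mueller-Hinton broth, diluted 1000-fold, inoculated at 10⁵ CFU/mL in MHB in 96-well microtiter plates. Two-fold serial dilutions gave final concentrations of […]. Oxacillin and norfloxacin were the positive controls. Growth was read as absorbance at 650 nm. MIC is the lowest concentration giving complete growth inhibition.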

Staphylococcus aureus [2] = assay: Antibacterial activity against methicillin-resistant Staphylococcus aureus CCARM 3506 assessed as bacterial growth inhibition measured during 24 hrs incubation at 37 degC by two-fold serial dilution technique; format: functional; conditions: CCARM 3506, 24 h; summary of the method: as §1
Staphylococcus aureus [3] = assay: Antibacterial activity against quinolone-resistant Staphylococcus aureus CCARM 3505 assessed as bacterial growth inhibition measured during 24 hrs incubation at 37 degC by two-fold serial dilution technique; format: functional; conditions: CCARM 3505, 24 h; summary of the method: as §1
Staphylococcus aureus [4] = assay: Antibacterial activity against quinolone-resistant Staphylococcus aureus CCARM 3519 assessed as bacterial growth inhibition measured during 24 hrs incubation at 37 degC by two-fold serial dilution technique; format: functional; conditions: CCARM 3519, 24 h; summary of the method: as §1
HeLa [5] = assay: Cytotoxicity against human HeLa cells assessed as cell growth inhibition at 4 ug/ml measured after 48 hrs by MTT assay; format: cell-based
HeLa [6] = assay: Cytotoxicity against human HeLa cells assessed as cell growth inhibition measured after 48 hrs by MTT assay; format: cell-based
Summary of the method: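 HeLa cells grown in DMEM with 10% FBS and penicillin-streptomycin (100 U/mL) at 37 °C in 5% CO2. Cells were split with trypsin at 80-90% confluence and used at passage 3. About 1×10⁴ cells/well were seeded and left overnight to attach. Cells were exposed to compounds for 48 h, then given MTT (5 mg/mL in PBS stock) for 4 h. Medium was removed and formazan read.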

SMILES | MIC (Staphylococcus aureus [1]) [mg/L] | MIC (Staphylococcus aureus [2]) [mg/L] | MIC (Staphylococcus aureus [3]) [mg/L] | MIC (Staphylococcus aureus [4]) [mg/L] | Activity (HeLa [5]) | IC50 (HeLa [6]) [mg/L]
Cc1nn(-c2ccccc2)c(Oc2cccc(C(F)(F)F)c2)c1/C=C1\SC(=S)N(CC(=O)O)C1=O | 16 (≈ 30.8 µM) | 32 (≈ 61.6 µM) | 32 (≈ 61.6 µM) | 32 (≈ 61.6 µM) |  | 
Cc1ccccc1Oc1c(/C=C2\SC(=S)N(CC(=O)O)C2=O)c(C)nn1-c1ccccc1 | 16 (≈ 34.4 µM) | 32 (≈ 68.7 µM) | 32 (≈ 68.7 µM) | 32 (≈ 68.7 µM) |  | 
CCn1cc(C(=O)O)c(=O)c2cc(F)c(N3CCNCC3)cc21 [NORFLOXACIN] | 8 (≈ 25.1 µM) | 4 (≈ 12.5 µM) | > 64 | > 64 |  | 
Cc1cccc(Oc2c(/C=C3\SC(=S)N([C@H](C(=O)O)C(C)C)C3=O)c(C)nn2-c2ccccc2)c1 | 4 (≈ 7.88 µM) | 8 (≈ 15.8 µM) | 4 (≈ 7.88 µM) | 4 (≈ 7.88 µM) |  | 
Cc1nn(-c2ccccc2)c(Cl)c1/C=C1\SC(=S)N([C@H](C(=O)O)C(C)C)C1=O | 16 (≈ 36.7 µM) | 32 (≈ 73.4 µM) | 32 (≈ 73.4 µM) | 32 (≈ 73.4 µM) |  | 
Cc1nn(-c2ccccc2)c(Oc2cccc(Cl)c2)c1/C=C1\SC(=S)N([C@H](C(=O)O)C(C)C)C1=O | 4 (≈ 7.57 µM) | 4 (≈ 7.57 µM) | 8 (≈ 15.1 µM) | 4 (≈ 7.57 µM) |  | 
Cc1nn(-c2ccccc2)c(Oc2ccc(Cl)cc2Cl)c1/C=C1\SC(=S)N([C@H](C(=O)O)C(C)C)C1=O | 4 (≈ 7.11 µM) | 4 (≈ 7.11 µM) | 4 (≈ 7.11 µM) | 4 (≈ 7.11 µM) | Non-toxic | 10.4 (≈ 18.5 µM)
Cc1nn(-c2ccccc2)c(Oc2ccc(Cl)cc2)c1/C=C1\SC(=S)N(CC(=O)O)C1=O | 16 (≈ 32.9 µM) | 16 (≈ 32.9 µM) | 16 (≈ 32.9 µM) | 16 (≈ 32.9 µM) |  | 
CCC(C)[C@@H](C(=O)O)N1C(=O)/C(=C/c2c(C)nn(-c3ccccc3)c2Oc2ccccc2C)SC1=S (stereo partly drawn) | 2 (≈ 3.83 µM) | 4 (≈ 7.67 µM) | 4 (≈ 7.67 µM) | 4 (≈ 7.67 µM) |  | 
CCC(C)[C@@H](C(=O)O)N1C(=O)/C(=C/c2c(C)nn(-c3ccccc3)c2Oc2ccc3ccccc3c2)SC1=S (stereo partly drawn) | 2 (≈ 3.59 µM) | 2 (≈ 3.59 µM) | 2 (≈ 3.59 µM) | 2 (≈ 3.59 µM) |  | 
Cc1ccc(Oc2c(/C=C3\SC(=S)N(CC(=O)O)C3=O)c(C)nn2-c2ccccc2)c(C)c1 | 8 (≈ 16.7 µM) | 8 (≈ 16.7 µM) | 16 (≈ 33.4 µM) | 16 (≈ 33.4 µM) |  | 
CCC(C)[C@@H](C(=O)O)N1C(=O)/C(=C/c2c(C)nn(-c3ccccc3)c2Oc2ccc(F)cc2)SC1=S (stereo partly drawn) | 2 (≈ 3.8 µM) | 4 (≈ 7.61 µM) | 8 (≈ 15.2 µM) | 8 (≈ 15.2 µM) |  | 
Cc1nn(-c2ccccc2)c(Oc2c(Cl)cccc2Cl)c1/C=C1\SC(=S)N([C@H](C(=O)O)C(C)C)C1=O | 8 (≈ 14.2 µM) | 16 (≈ 28.4 µM) | 8 (≈ 14.2 µM) | 16 (≈ 28.4 µM) |  | 
COc1ccccc1Oc1c(/C=C2\SC(=S)N(CC(=O)O)C2=O)c(C)nn1-c1ccccc1 | > 64 | > 64 | > 64 | > 64 |  | 
Cc1nn(-c2ccccc2)c(Oc2ccccc2Cl)c1/C=C1\SC(=S)N(CC(=O)O)C1=O | 16 (≈ 32.9 µM) | 16 (≈ 32.9 µM) | 32 (≈ 65.8 µM) | 16 (≈ 32.9 µM) |  | 
Cc1nn(-c2ccccc2)c(Oc2ccccc2)c1/C=C1\SC(=S)N(CC(=O)O)C1=O | > 64 | > 64 | > 64 | > 64 |  | 
Cc1nn(-c2ccccc2)c(Cl)c1/C=C1\SC(=S)N([C@@H](CC(C)C)C(=O)O)C1=O | 16 (≈ 35.6 µM) | 32 (≈ 71.1 µM) | 32 (≈ 71.1 µM) | 32 (≈ 71.1 µM) |  | 
Cc1ccc(Oc2c(/C=C3\SC(=S)N([C@@H](CC(C)C)C(=O)O)C3=O)c(C)nn2-c2ccccc2)c(C)c1 | 4 (≈ 7.47 µM) | 4 (≈ 7.47 µM) | 4 (≈ 7.47 µM) | 4 (≈ 7.47 µM) |  | 
Cc1nn(-c2ccccc2)c(Oc2cccc(C(F)(F)F)c2)c1/C=C1\SC(=S)N([C@H](C(=O)O)C(C)C)C1=O | 4 (≈ 7.12 µM) | 8 (≈ 14.2 µM) | 8 (≈ 14.2 µM) | 8 (≈ 14.2 µM) |  | 
